Activity calls are given as the source filed them. The calls are words filed in the database; no cut-off is given here.
Columns and labels:
[1] = Half life in ICR mouse at 2 mg/kg, iv measured up to 24 hrs by LC-MS/MS analysis; format: ADME, organism-based; settings: in vivo
[2] = Volume of distribution at steady state in ICR mouse at 2 mg/kg, iv measured up to 24 hrs by LC-MS/MS analysis; format: ADME, organism-based; settings: in vivo, read-out: Vdss
[3] = Cmax in ICR mouse at 10 mg/kg, po measured up to 24 hrs by LC-MS/MS analysis; format: ADME, organism-based; set-up: route oral, dose 10 mg/kg, time <=24; settings: in vivo
[4] = AUC (0 to inf) in ICR mouse at 10 mg/kg, po measured up to 24 hrs by LC-MS/MS analysis; format: ADME, organism-based; set-up: route oral, dose 10 mg/kg, time <=24; settings: in vivo
[5] = Clearance in ICR mouse at 2 mg/kg, iv measured up to 24 hrs by LC-MS/MS analysis; format: ADME, organism-based; settings: in vivo
[6] = Half life in ICR mouse at 10 mg/kg, po measured up to 24 hrs by LC-MS/MS analysis; format: ADME, organism-based; settings: in vivo
[7] = Tmax in ICR mouse at 10 mg/kg, po measured up to 24 hrs by LC-MS/MS analysis; format: ADME, organism-based; settings: in vivo
[8] = Oral bioavailability in ICR mouse at 10 mg/kg measured up to 24 hrs by LC-MS/MS analysis; format: ADME, organism-based; settings: in vivo
[9] = AUC (0 to inf) in ICR mouse at 2 mg/kg, iv measured up to 24 hrs by LC-MS/MS analysis; format: ADME, organism-based; set-up: route intravenous, dose 2 mg/kg, time <=24; settings: in vivo; for AUC(0-inf): ICR
[10] = target: Aurora kinase B (Homo sapiens) (UniProt Q96GD4); assay: Inhibition of Aurora B phosphorylation in human SKNBE2 cells assessed as reduction in phosphorylation at Thr 232 residue at 50 to 1000 nM after 24 hrs by Western blot analysis; format: cell-based; settings: dose 50-1000 nM
Summary of the method: (§1)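 Cells treated with compound at various concentrations for 24 h, then washed in PBS, lysed in Laemmli buffer and boiled 10 min. Lysates run on SDS-PAGE, transferred to PVDF and probed with antibodies, then AP- or HRP-conjugated secondaries with chemiluminescent detection. Loading control β-actin. NCI-H82 grown in RPMI1640 and SK-N-BE(2) in MEM, each with 10% FBS. Relative levels quantified from triplicate experiments.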

[11] = target: Aurora kinase B (Homo sapiens) (UniProt Q96GD4); assay: Inhibition of Aurora B phosphorylation in human NCI-H82 cells assessed as reduction in phosphorylation at Thr 232 residue at 50 to 1000 nM after 24 hrs by Western blot analysis; format: cell-based; settings: dose 50-1000 nM; summary of the method: as §1
SKNBE2 = assay: Inhibition of Histone H3 phosphorylation in human SKNBE2cells assessed as reduction in phosphorylation at Ser 10 residue at 50 to 1000 nM after 24 hrs by Western blot analysis; settings: dose 50-1000 nM; summary of the method: as §1
SK-N-BE(2) [12] = assay: Down regulation of Cyclin B1 expression in human SKNBE2 cells at 50 to 1000 nM after 24 hrs by Western blot analysis; format: functional, cell-based; settings: dose 50-1000 nM; summary of the method: as §1
[13] = Inhibition of Histone H3 phosphorylation in human NCI-H446 cells xenografted in assessed as reduction in phosphorylation at Ser 10 residue at 100 mg/kg, po measured upto 8 hrs by western blot analysis relative to control
NCI-H446 [14] = assay: Induction of apoptosis in human NCI-H446 cells xenografted in athymic nu/nu nude mouse assessed as increase in cleaved PARP1 protein expression level at 100 mg/kg, po measured up to 24 hrs by Western blot analysis; settings: time hrs <=24
NCI-H82 [15] = assay: Down regulation of Cyclin B1 expression in human NCI-H82 cells at 50 to 1000 nM after 24 hrs by Western blot analysis; format: functional, cell-based; settings: dose 50-1000 nM; summary of the method: as §1
NCI-H82 [16] = assay: Inhibition of Histone H3 phosphorylation in human NCI-H82 cells assessed as reduction in phosphorylation at Ser 10 residue at 50 to 1000 nM after 24 hrs by Western blot analysis; format: cell-based; settings: dose 50-1000 nM; summary of the method: as §1
[17] = target: T1, Aurora kinase A (Homo sapiens) (UniProt O14965); assay: Inhibition of recombinant GST-tagged N-terminal truncated human Aurora A (123 to 401 residues) expressed in Sf9 insect cell using tetra-LRRASLG peptide as substrate at 100 nM incubated for 120 mins by Kinase-Glo plus luminescent kinase assay relative to control
T1 sequence (whole entry): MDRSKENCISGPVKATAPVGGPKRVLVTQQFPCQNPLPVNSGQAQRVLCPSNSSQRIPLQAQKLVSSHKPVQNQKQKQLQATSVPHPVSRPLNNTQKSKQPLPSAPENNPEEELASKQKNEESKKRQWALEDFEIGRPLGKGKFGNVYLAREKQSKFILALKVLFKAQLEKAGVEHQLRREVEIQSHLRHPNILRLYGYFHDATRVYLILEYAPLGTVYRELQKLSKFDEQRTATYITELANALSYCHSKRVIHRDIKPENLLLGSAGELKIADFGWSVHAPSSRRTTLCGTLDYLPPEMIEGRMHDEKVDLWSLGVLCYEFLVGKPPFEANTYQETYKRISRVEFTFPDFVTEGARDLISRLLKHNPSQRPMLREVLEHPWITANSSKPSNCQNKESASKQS

[18] = Effect on cMYC protein expression level in human NCI-H82 cells assessed as fold change at 1 uM incubated for 24 hrs by Western blot analysis relative to control; format: functional; summary of the method: as §1
[19] = Effect on MYCN protein expression level in human SKNBE2 cells assessed as fold change at 1 uM incubated for 24 hrs by Western blot analysis relative to control; format: functional, SK-N-BE(2); summary of the method: as §1
SK-N-BE(2) [20] = assay: Growth inhibition of human SKNBE2 cells assessed as reduction in cell viability after 24 hrs by PrestoBlue Cell Viability assay; settings: SKNBE2, 24 h
NCI-H82 [21] = assay: Induction of cell cycle arrest in human NCI-H82 cells at 1 uM after 24 hrs by Propidium iodide staining based flow cytometric analysis; format: functional
NCI-H82 [22] = assay: Growth inhibition of human NCI-H82 cells assessed as reduction in cell viability after 72 hrs by PrestoBlue Cell Viability assay; format: functional, cell-based; settings: NCI-H82, 72 h
Summary of the method: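 Cells seeded at 5000–10,000 per well, grown 24 h in RPMI1640 with 10% FBS and antibiotics, then exposed to compound at 0–10 μM for 72 h. Viability read by PrestoBlue fluorescence. IC50 from triplicate eight-point titration.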

NCI-H446 [23] = assay: Anti-tumor activity against human NCI-H446 cells xenografted in athymic nu/nu nude mouse assessed as reduction in tumor volume at 50 to 100 mg/kg, po administered at 5 on-2-off for 2 to 4 weeks; format: functional, organism-based; settings: dose 50-100 mg/kg, time 2-4 weeks
Summary of the method: (§2)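 Male athymic nu/nu mice, 6 weeks old, inoculated subcutaneously with 1 × 10⁶ NCI-H446 cells in saline with 50% Matrigel. Dosing IV or oral, vehicle 5% dimethylacetamide/95% PEG400, on a 5-on-2-off schedule for 2–4 weeks once tumors reached ≥200 mm³. Caliper volume = length × width²/2; tumors and body weight measured at least twice weekly. ANOVA with Student–Newman–Keuls, P < 0.05.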

[24] = Toxicity in athymic nu/nu nude mouse xenografted with NCI-H446 cells assessed as reduction in body weight at 50 to 100 mg/kg, po administered at 5 on-2-off for 2 to 4 weeks relative to control; format: organism-based; set-up: scale not given: the % may be the effect or the level left; settings: in vivo, dose lower 50 mg/kg, time lower 2 weeks, dose upper 100 mg/kg, time upper 4 weeks; summary of the method: as §2

Chain of Aurora kinase B (Homo sapiens) (Q96GD4 whole entry): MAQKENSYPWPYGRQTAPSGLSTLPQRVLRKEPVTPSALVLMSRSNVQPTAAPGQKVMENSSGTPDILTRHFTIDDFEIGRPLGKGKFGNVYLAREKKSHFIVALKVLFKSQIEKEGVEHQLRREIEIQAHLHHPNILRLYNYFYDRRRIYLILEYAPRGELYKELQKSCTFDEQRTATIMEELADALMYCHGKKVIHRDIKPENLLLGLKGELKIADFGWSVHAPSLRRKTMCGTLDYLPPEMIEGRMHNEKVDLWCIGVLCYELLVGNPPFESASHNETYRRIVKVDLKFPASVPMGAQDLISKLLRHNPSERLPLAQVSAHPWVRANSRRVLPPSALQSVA

SMILES: CCN1CCN(c2cc(Nc3cc(C)nn3C(=O)C(C)(C)C)nc(N[C@H]3CCN(C(=O)c4ccc(Cl)cc4F)C3)n2)CC1
- half-life [1]: 5.5 h
- Vd [2]: 18.8 L/kg
- Cmax [3]: 36.1 ng/mL
- AUC(0-inf) [4]: 157 ng·h/mL
- clearance [5]: 73.3 mL/min/kg
- half-life [6]: 2.2 h
- Tmax [7]: 1.4 h
- bioavailability [8]: 7.8%
- AUC(0-inf) [9]: 401 ng·h/mL

SMILES: COc1cc(Nc2ncc3c(n2)-c2ccc(Cl)cc2C(c2c(F)cccc2OC)=NC3)ccc1C(=O)O [ALISERTIB]
- inhibition [10]: Dose-Dependent Effect
- inhibition [11]: Dose-Dependent Effect
- inhibition (SKNBE2): Active
- Activity (SK-N-BE(2) [12]): Active
- inhibition in vivo at 100 mg/kg [13]: > 90%
- Activity (NCI-H446 [14]): Active
- Activity (NCI-H82 [15]): Active
- inhibition (NCI-H82 [16]): Active

SMILES: CCN1CCN(c2cc(Nc3cc(C)[nH]n3)nc(N[C@H]3CCN(C(=O)c4cc(F)c(Cl)c(F)c4)C3)n2)CC1
- inhibition [17]: < 50%

SMILES: Cc1cc(Nc2cc(N3CC(N(C)C)C3)nc(N[C@H]3CCN(C(=O)c4cccc(Cl)c4F)C3)n2)n[nH]1
- fold change (FC) [18]: 1.084
- fold change (FC) [19]: 0.754

SMILES: CCN(CCCOc1ccc2c(Nc3cc(CC(=O)Nc4cccc(F)c4)[nH]n3)ncnc2c1)CCOP(=O)(O)O [BARASERTIB]
- IC50 (SK-N-BE(2) [20]): 1 nM
- Activity (NCI-H82 [21]): Active
- IC50 (NCI-H82 [22]): 1 nM

SMILES: CCN1CCN(c2cc(Nc3cc(C)[nH]n3)nc(N[C@H]3CCN(C(=O)c4cc(F)c(F)cc4F)C3)n2)CC1
- inhibition [17]: < 50%

SMILES: CCN1CCN(C(=O)Cc2ccc(Nc3ncc(F)c(Nc4ccc(C(=O)Nc5ccccc5Cl)cc4)n3)cc2)CC1
- IC50 (SK-N-BE(2) [20]): 1 nM
- IC50 (NCI-H82 [22]): 1 nM

SMILES: CCOC(=O)n1nc(C)cc1Nc1cc(N2CCN(CC)CC2)nc(N[C@H]2CCN(C(=O)c3ccc(Cl)cc3F)C2)n1
- half-life [1]: 5.8 h
- Vd [2]: 2.8 L/kg
- Cmax [3]: 1090 ng/mL
- AUC(0-inf) [4]: 4050 ng·h/mL
- clearance [5]: 20 mL/min/kg
- Activity (NCI-H446 [23]): Dose-Dependent Effect
- half-life [6]: 2.7 h
- Activity [24]: < 5%
- Tmax [7]: 0.3 h
- bioavailability [8]: 54.5%
- AUC(0-inf) [9]: 1480 ng·h/mL

SMILES: Cc1cc(Nc2cc(N(C)CCN(C)C)nc(N[C@H]3CCN(C(=O)c4cccc(Cl)c4F)C3)n2)n[nH]1
- fold change (FC) [18]: 0.911
- fold change (FC) [19]: 0.805

SMILES: CCN1CCN(c2cc(Nc3cc(C)[nH]n3)nc(N[C@H]3CCN(C(=O)c4cccc(Cl)c4F)C3)n2)CC1
- fold change (FC) [19]: 0.741

SMILES: CCN1CCN(c2cc(Nc3cc(C)[nH]n3)nc(N[C@H]3CCN(C(=O)c4ccccc4)C3)n2)CC1
- fold change (FC) [18]: 0.93
- fold change (FC) [19]: 0.919

SMILES: CCOC(=O)n1nc(Nc2cc(N3CCN(CC)CC3)nc(N[C@H]3CCN(C(=O)c4ccc(Cl)cc4F)C3)n2)cc1C
- Cmax [3]: 274 ng/mL
- AUC(0-inf) [4]: 961 ng·h/mL
- half-life [6]: 2.3 h
- Tmax [7]: 0.4 h

SMILES: CCN1CCN(c2cc(Nc3cc(C)nn3C(=O)OC(C)(C)C)nc(N[C@H]3CCN(C(=O)c4ccc(Cl)cc4F)C3)n2)CC1
- half-life [1]: 5 h
- Vd [2]: 4.9 L/kg
- Cmax [3]: 690 ng/mL
- AUC(0-inf) [4]: 1130 ng·h/mL
- clearance [5]: 38 mL/min/kg
- half-life [6]: 3.3 h
- Tmax [7]: 0.5 h
- bioavailability [8]: 28.9%
- AUC(0-inf) [9]: 780 ng·h/mL

SMILES: CCN1CCN(c2cc(Nc3cc(C)[nH]n3)nc(N[C@H]3CCN(S(=O)(=O)c4ccc(Cl)cc4F)C3)n2)CC1
- inhibition [17]: < 50%

SMILES: Cc1cc(Nc2cc(N3CCN(C)CC3)nc(N[C@H]3CCN(C(=O)c4cccc(Cl)c4F)C3)n2)n[nH]1
- fold change (FC) [18]: 0.843
- fold change (FC) [19]: 0.815

SMILES: CCN1CCN(c2cc(Nc3cc(C)[nH]n3)nc(N[C@H]3CCN(C(=O)c4ccc(Cl)nc4F)C3)n2)CC1
- inhibition [17]: < 50%

SMILES: CCN1CCN(c2cc(Nc3cc(C)[nH]n3)nc(N[C@H]3CCN(C(=O)c4ccc(C(F)(F)F)cc4F)C3)n2)CC1
- inhibition [17]: < 50%

SMILES: Cc1cc(Nc2cc(N3CC[C@H](N(C)C)C3)nc(N[C@H]3CCN(C(=O)c4cccc(Cl)c4F)C3)n2)n[nH]1
- fold change (FC) [18]: 0.996
- fold change (FC) [19]: 0.809

SMILES: CCC(=O)n1nc(Nc2cc(N3CCN(CC)CC3)nc(N[C@H]3CCN(C(=O)c4ccc(Cl)cc4F)C3)n2)cc1C
- half-life [1]: 1 h
- Vd [2]: 0.9 L/kg
- Cmax [3]: 114 ng/mL
- AUC(0-inf) [4]: 243 ng·h/mL
- half-life [6]: 1.9 h
- Tmax [7]: 0.4 h
- AUC ([9]; 24 h): 351 ng·h/mL
